Reference: ChEMBL document CHEMBL2016541, “Synthesis and biological evaluation of isoxazolo[4,5-d]pyridazin-4-(5H)-one analogues as potent anti-inflammatory agents” (Bioorg Med Chem, 2012)

Key:
Rattus norvegicus [1] = assay: Ulcerogenic activity in rat assessed as ulcer index at 0.14 mmol/kg, po after 6 hrs; type: toxicity, organism-based; conditions: in vivo
Outline: (§1)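 Rats fasted 24 h (water allowed), then dosed orally with 0.14 mmol/kg in 1.0 mL 1% methylcellulose; vehicle controls given. Euthanized by CO2 at 6 h. Stomachs opened along the greater curvature, rinsed, and ulcers measured under magnifier lenses. UI = summed ulcer length (mm) per stomach averaged over 4 rats; mean ± SEM; one-way ANOVA with Holm–Sidak.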

[2] = target: T1, Prostaglandin G/H synthase 2 (Homo sapiens, UniProt P35354); assay: Inhibition of human recombinant COX2 by fluorescence assay
T1 sequence (P35354 whole entry): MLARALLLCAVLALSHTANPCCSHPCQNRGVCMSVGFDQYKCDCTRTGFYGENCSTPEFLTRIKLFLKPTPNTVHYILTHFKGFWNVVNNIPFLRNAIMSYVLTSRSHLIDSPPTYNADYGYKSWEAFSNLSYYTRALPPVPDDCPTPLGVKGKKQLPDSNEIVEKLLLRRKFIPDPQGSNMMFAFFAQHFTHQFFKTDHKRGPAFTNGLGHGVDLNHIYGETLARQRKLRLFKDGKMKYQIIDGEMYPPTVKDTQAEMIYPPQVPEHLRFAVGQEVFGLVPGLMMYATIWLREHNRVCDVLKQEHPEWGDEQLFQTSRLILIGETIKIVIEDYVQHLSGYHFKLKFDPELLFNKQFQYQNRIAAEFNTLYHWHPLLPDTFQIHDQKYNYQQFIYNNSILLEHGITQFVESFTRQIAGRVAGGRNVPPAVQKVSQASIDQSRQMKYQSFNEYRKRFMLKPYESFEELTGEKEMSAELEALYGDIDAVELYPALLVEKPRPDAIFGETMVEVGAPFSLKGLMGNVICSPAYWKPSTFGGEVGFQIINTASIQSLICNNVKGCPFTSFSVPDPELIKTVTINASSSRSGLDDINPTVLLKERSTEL

[3] = Inhibition of potato 5-LOX by EIA; design: species or system Solanum tuberosum
Outline: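 Potato 5-LOX activity measured with an enzyme immunoassay (LOX assay kit). Mean of two determinations; deviation from the mean <10%.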

Rattus norvegicus [4] = assay: Antiinflammatory activity in rat assessed as inhibition of carrageenan-induced rat paw oedema at 0.14 mmol/kg, po after 3 hrs; type: functional
Outline: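 Carrageenan-induced paw edema in rats. Compounds given orally, suspended in 1% aqueous methylcellulose. Test compounds dosed at 0.14 mmol, equivalent to 30 mg/kg ibuprofen. Mean ± SEM, n = 4.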

Rattus norvegicus [5] = assay: Antiinflammatory activity in rat assessed as inhibition of carrageenan-induced rat paw oedema at 30 mg/kg, po after 3 hrs; type: functional
Outline: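 Carrageenan-induced paw edema in rats. Compounds given orally, suspended in 1% aqueous methylcellulose. Test compounds dosed at 0.14 mmol, equivalent to 30 mg/kg ibuprofen. […] Mean ± SEM, n = 4.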

Rattus norvegicus [6] = assay: Ulcerogenic activity in rat assessed as ulcer index at 30 mg/kg, po after 6 hrs; type: toxicity, organism-based; design: dose 30 mg/kg, route oral; conditions: in vivo; outline: as §1

Row | SMILES | IC50 [2] | IC50 [3] | UI (Rattus norvegicus [1]) | other results
1 | CNc1nnc(Cn2nc(Cc3ccc([N+](=O)[O-])cc3)c3onc(C)c3c2=O)s1 |  |  | 0.75 mm | 
2 | Cc1noc2c(Cc3ccc([N+](=O)[O-])cc3)nn(Cc3n[nH]c(=S)n3C)c(=O)c12 |  |  | 0.25 mm | 
3 | COc1ccc(Cc2nn(Cc3n[nH]c(=S)n3-c3ccccc3)c(=O)c3c(C)noc23)cc1 |  |  | 0 mm | 
4 | COc1ccc(Cc2nn(Cc3n[nH]c(=S)n3C)c(=O)c3c(C)noc23)cc1 |  |  | 0.25 mm | 
5 | CC(C)Cc1ccc(C(C)C(=O)O)cc1 (stereo not drawn) [IBUPROFEN] |  |  |  | inhibition in vivo at 30 mg/kg (Rattus norvegicus [5]): 18.5%; UI (Rattus norvegicus [6]): 7 mm
6 | Cc1noc2c(Cc3ccccc3)nn(Cc3nnc(Nc4ccccc4)s3)c(=O)c12 |  |  | 0.5 mm | 
7 | O=C(O)/C=C/c1ccc(O)c(O)c1 [CAFFEIC ACID] |  | 4 µM |  | 

Further lines, with some results ahead:

Row | IC50 [2] | IC50 [3] | SMILES | UI (Rattus norvegicus [1]) | other results
8 | 9.2 µM | 14.8 µM | CCn1c(Cn2nc(Cc3ccc([N+](=O)[O-])cc3)c3onc(C)c3c2=O)n[nH]c1=S | 0 mm | inhibition in vivo at 140 µmol/kg (Rattus norvegicus [4]): 38%
9 | > 100 µM | 72.8 µM | CCNc1nnc(Cn2nc(Cc3ccccc3)c3onc(C)c3c2=O)s1 |  | 
10 | > 100 µM | 16.5 µM | Cc1noc2c(Cc3ccc([N+](=O)[O-])cc3)nn(Cc3n[nH]c(=S)n3-c3ccccc3)c(=O)c12 |  | 
11 | 2.2 µM | 8.6 µM | CCn1c(Cn2nc(Cc3ccc(OC)cc3)c3onc(C)c3c2=O)n[nH]c1=S |  | 
12 | > 100 µM | 45.1 µM | Cc1noc2c(Cc3ccccc3)nn(Cc3n[nH]c(=S)n3-c3ccccc3)c(=O)c12 |  | 
13 |  | 1.1 µM | CC(c1cc2ccccc2s1)N(O)C(N)=O (stereo not drawn) [ZILEUTON] |  | 
14 | > 100 µM | 46.2 µM | COc1ccc(Cc2nn(Cc3nnc(Nc4ccccc4)s3)c(=O)c3c(C)noc23)cc1 |  | 
